Consider 21 compounds from ChEMBL document CHEMBL1146033, “Synthesis, calpain inhibitory activity, and cytotoxicity of P2-substituted proline and thiaproline peptidyl aldehydes and peptidyl alpha-ketoamides” (J Med Chem, 2006).

One assay has as its system PC-3. The assay is described as follows: Antiproliferative activity against human PC3 cell line by MTT assay. Format: functional. The gist of the method: (§1)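 Cells seeded at 2000 to 15000 per well, exposed to drug at 1 to 100 µM for 96 h at 37 °C, 5% CO2; untreated wells as negative control. MTT (5 mg/mL) added for final 2-4 h, formazan dissolved in DMSO, absorbance at 595 nm. GI50 (50% reduction in living cells vs untreated) from nonlinear regression of % survival against concentration.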

In another assay the test system is HeLa. The assay is described as follows: Antiproliferative activity against human HeLa cell line by MTT assay. Format: functional. The gist of the method:
as §1

Assay [1] addresses T1, Calpain-1 catalytic subunit (Sus scrofa, UniProt P35750).
T1 sequence (P35750 whole entry): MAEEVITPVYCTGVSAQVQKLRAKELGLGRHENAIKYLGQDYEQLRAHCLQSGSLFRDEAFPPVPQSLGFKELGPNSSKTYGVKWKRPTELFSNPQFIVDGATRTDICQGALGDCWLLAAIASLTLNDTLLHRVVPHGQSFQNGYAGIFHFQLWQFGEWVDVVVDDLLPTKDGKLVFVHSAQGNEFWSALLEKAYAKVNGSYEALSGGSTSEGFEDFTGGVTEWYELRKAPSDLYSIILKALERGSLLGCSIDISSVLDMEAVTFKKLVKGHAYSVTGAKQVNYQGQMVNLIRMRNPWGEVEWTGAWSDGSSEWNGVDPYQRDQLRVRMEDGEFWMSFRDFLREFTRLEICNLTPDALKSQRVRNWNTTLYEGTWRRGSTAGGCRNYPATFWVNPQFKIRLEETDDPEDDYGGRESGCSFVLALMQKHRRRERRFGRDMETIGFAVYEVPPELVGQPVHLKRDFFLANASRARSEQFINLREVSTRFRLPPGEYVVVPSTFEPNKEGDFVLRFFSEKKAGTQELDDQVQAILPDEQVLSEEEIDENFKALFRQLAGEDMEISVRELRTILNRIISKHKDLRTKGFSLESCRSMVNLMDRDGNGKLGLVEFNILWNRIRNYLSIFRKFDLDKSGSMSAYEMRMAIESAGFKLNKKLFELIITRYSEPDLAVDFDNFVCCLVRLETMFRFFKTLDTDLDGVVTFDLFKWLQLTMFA
The assay is described as follows: Inhibition of porcine erythrocyte mu calpain. The gist of the method:
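µ-Calpain (1 µg, porcine erythrocyte) in 50 mM Tris HCl pH 7.4, 50 mM NaCl, 10 mM DTT, 1 mM EDTA, 1 mM EGTA, 5 mM CaCl2, fluorogenic Suc-Leu-Tyr-AMC at 0.2 or 1.0 mM, varying inhibitor in DMSO (2% total). Ki from Dixon plots (1/v vs I) of triplicate-averaged data, intersecting lines r ≥ 0.95.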

For another assay, the system named is DU-145. The assay is described as follows: Antiproliferative activity against human DU145 cell line by MTT assay. Format: functional. The gist of the method:
as §1

In a further assay the target is Cathepsin B (Homo sapiens, UniProt P07858). The assay is described as follows: Inhibition of human liver cathepsin B. The gist of the method:
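Human liver cathepsin B (1 nM) in 50 mM NaOAc pH 6.0, 1 mM EDTA, 0.5 mM DTT, with Z-Arg-Arg-AMC at 50 or 250 µM and varying inhibitor in DMSO (2% total). Ki from Dixon plots of triplicate-averaged data, intersecting lines r ≥ 0.95; selectivity ratio = cathepsin B Ki / µ-calpain Ki.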

A short description of assay [2]: Selectivity ratio, Ki for human cathepsin B/Ki for porcine mu calpain.
For the next assay, the system named is Daudi. The assay is described as follows: Antiproliferative activity against human Daudi cell line by MTT assay. Format: functional. The gist of the method: as §1
Assay [3] concerns Jurkat. The assay is described as follows: Antiproliferative activity against human Jurkat cell line by MTT assay. Format: functional. The gist of the method:
as §1

Assay [4] has as its system Jurkat. The assay is described as follows: Inhibition of calpain-mediated production of spectrin breakdown products in Jurkat cells at 20 uM. Format: functional, Homo sapiens. The arrangement: scale not given: the % may be the effect or the level left. The gist of the method: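 Jurkat cells washed in HEPES-buffered saline, preincubated 10 min with inhibitor at 20 µM, then ionomycin (20 µM final) and Ca2+ (5 mM final) added; 60 min at 37 °C. Lysates resolved by SDS-PAGE, immunoblotted for α-spectrin and β-actin, chemiluminescence. 145/150-kDa spectrin breakdown doublet quantified by densitometry, normalized to β-actin.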

As to `Cc1ccc(S(=O)(=O)N2CCC[C@@H]2C(=O)NC(Cc2ccccc2)C(=O)C(=O)NCCc2ccccc2)cc1` (mixture of isomers), the GI50 in the assay with PC-3 came to 20.8 µM; in the assay on HeLa, 22.9 µM; with DU-145, 22.6 µM; in the assay with Daudi it was 19.6 µM; in the assay with Jurkat [3], 21.9 µM. The Ki in [1] is 0.85 µM; on Cathepsin B it was 6.9 µM. Further, the Selectivity ratio in assay [2] is 8.12.
`O=CC(Cc1ccccc1)NC(=O)[C@H]1CCCN1S(=O)(=O)c1ccccc1` (mixture of isomers): the Ki in [1] stood at 0.196 µM; on Cathepsin B it was 2.47 µM. In addition, the Selectivity ratio in assay [2] is 13.
Consider `O=CC(Cc1ccccc1)NC(=O)[C@H]1CCCN1S(=O)(=O)c1ccc([N+](=O)[O-])cc1` (stereo not given in full), for which the GI50 amounted to 49.3 µM in the assay on PC-3; 40.4 µM in the assay with HeLa; 42.4 µM in the assay with DU-145; 32.5 µM in the assay on Daudi; 33.8 µM in the assay on Jurkat [3]. Moreover, the Ki was 0.02 µM in [1] and 3.75 µM on Cathepsin B. In addition, the Selectivity ratio in assay [2] turned out to be 188. This compound displayed an Activity in the assay with Jurkat [4] of 22.8%.
As for `Cc1ccc(S(=O)(=O)N2CCC[C@@H]2C(=O)NC(C=O)Cc2ccccc2)cc1` (stereo not given in full), the GI50 with PC-3 is 40.1 µM; with HeLa it was 48.9 µM; in the assay on DU-145 it was 45.2 µM; in the assay with Daudi, 16.7 µM; in the assay on Jurkat [3], 17.6 µM. The Ki is 0.081 µM in assay [1] and 12.1 µM on Cathepsin B. In addition, in [2], the Selectivity ratio amounted to 151.
Turning to `O=CC(Cc1ccccc1)NC(=O)[C@H]1CSCN1S(=O)(=O)c1ccc(I)cc1` (mixture of isomers), the GI50 in the assay on PC-3 turned out to be 6.38 µM; in the assay with HeLa, 5.42 µM; in the assay with DU-145 it was 6.29 µM; in the assay with Daudi, 4.48 µM; in the assay with Jurkat [3], 5.97 µM. Further, the inhibition constant (Ki) is 0.042 µM in [1] and 0.11 µM on Cathepsin B. In [2], the Selectivity ratio turned out to be 2.61.
As for `O=CC(Cc1ccccc1)NC(=O)[C@H]1CCCN1S(=O)(=O)c1ccccc1[N+](=O)[O-]` (mixture of isomers), the Ki in assay [1] was 0.424 µM; at Cathepsin B, 4.61 µM. The Selectivity ratio in assay [2] is 10.9.
For `O=CC(Cc1ccccc1)NC(=O)[C@H]1CCCN1S(=O)(=O)c1ccc(F)cc1` (mixture of isomers), the 50% growth inhibitory concentration (GI50) is 27.1 µM with PC-3; 27.4 µM with HeLa; 24.8 µM with DU-145; 24.8 µM with Daudi; 24.2 µM with Jurkat [3]. For the same compound, the Ki in assay [1] was determined as 0.386 µM; at Cathepsin B, 6.99 µM. Also, the Selectivity ratio in assay [2] turned out to be 18.1.
As for `O=CC(Cc1ccccc1)NC(=O)[C@H]1CSCN1S(=O)(=O)c1ccc(Cl)cc1` (mixture of isomers), the values for the Ki (in assay [1]; at Cathepsin B) were 0.09 µM and 0.23 µM, respectively. Further, the Selectivity ratio in [2] is 2.5.
Consider `COc1ccc(S(=O)(=O)N2CCC[C@@H]2C(=O)NC(C=O)Cc2ccccc2)cc1` (mixture of isomers), for which the GI50 in the assay on PC-3 amounted to 19.7 µM; in the assay on HeLa it was 38.5 µM; in the assay on DU-145, 63.2 µM; in the assay on Daudi, 35.3 µM; in the assay with Jurkat [3] it was 25.4 µM. Also, the Ki in assay [1] is 0.037 µM; on Cathepsin B, 1.48 µM. Moreover, the Selectivity ratio in assay [2] came to 40.
On to `O=CC(Cc1ccccc1)NC(=O)[C@H]1CCCN1S(=O)(=O)c1ccc(Cl)cc1` (mixture of isomers), for which the inhibitory constant (Ki) in assay [1] stood at 0.141 µM; on Cathepsin B, 5.4 µM. The Selectivity ratio in assay [2] amounted to 38.2.
With `O=CC(Cc1ccccc1)NC(=O)[C@H]1CCCN1S(=O)(=O)c1ccc(I)cc1` (mixture of isomers), the figures for the inhibition constant (Ki) (in assay [1]; at Cathepsin B) were 0.033 µM and 4.18 µM, respectively. For the same compound, the Selectivity ratio in assay [2] was found to be 131.
On the same counts, the results for `CC(C)S(=O)(=O)N1CCC[C@@H]1C(=O)NC(C=O)Cc1ccccc1` (mixture of isomers) are 0.836 µM, 3.5 µM and 1.19.
For the compound `O=C(NCCc1ccccc1)C(=O)C(Cc1ccccc1)NC(=O)[C@H]1CCCN1S(=O)(=O)c1ccc([N+](=O)[O-])cc1` (mixture of isomers), the concentration for 50% growth inhibition (GI50) with PC-3 was 27.8 µM; with HeLa, 27.6 µM; in the assay with DU-145, 31.8 µM; with Daudi, 23.1 µM; in the assay with Jurkat [3] it was 21.3 µM. The Ki in assay [1] is 0.28 µM; at Cathepsin B, 12.1 µM. Also, the Selectivity ratio in [2] was found to be 18.1.
Consider `O=CC(Cc1ccccc1)NC(=O)[C@H]1CCCN1S(=O)(=O)c1cccc2ccccc12` (mixture of isomers), for which the results for the Ki (in assay [1]; at Cathepsin B) were 0.191 µM and 2.54 µM, respectively. Besides, the Selectivity ratio in assay [2] came out at 13.
Taken in the same sequence, the figures for `O=CC(Cc1ccccc1)NC(=O)[C@H]1CCCN1S(=O)(=O)c1cccc([N+](=O)[O-])c1` (mixture of isomers) were 0.256 µM, 5.45 µM and 21.3.
On to `O=CC(Cc1ccccc1)NC(=O)[C@H]1CSCN1S(=O)(=O)c1ccc(F)cc1` (mixture of isomers), for which the concentration for 50% growth inhibition (GI50) with PC-3 is 7.04 µM; with HeLa, 7.12 µM; in the assay on DU-145 it was 6.22 µM; in the assay with Daudi, 3.54 µM; with Jurkat [3], 6.13 µM. Moreover, the Ki in assay [1] worked out at 0.11 µM; at Cathepsin B, 0.34 µM. The Selectivity ratio in [2] is 3.09.
On to `COc1ccc(S(=O)(=O)N2CCC[C@@H]2C(=O)NC(Cc2ccccc2)C(=O)C(=O)NCCc2ccccc2)cc1` (mixture of isomers), for which the GI50 with PC-3 amounted to 14.6 µM; in the assay on HeLa, 31.4 µM; with DU-145, 30 µM; with Daudi it was 22.4 µM; in the assay on Jurkat [3], 23.8 µM. Also, the Ki is 0.45 µM in assay [1] and 2.59 µM on Cathepsin B. Also, in [2], the Selectivity ratio worked out at 5.7.
On to `O=CC(Cc1ccccc1)NC(=O)[C@H]1CCCN1S(=O)(=O)c1ccc(Br)cc1` (mixture of isomers), for which the Ki in assay [1] is 0.128 µM; at Cathepsin B, 4.42 µM. For the same compound, the Selectivity ratio in assay [2] is 34.5.
On the same counts, the results for `CCCCS(=O)(=O)N1CCC[C@@H]1C(=O)NC(C=O)Cc1ccccc1` (mixture of isomers) are 0.313 µM, 1.48 µM and 4.72.
In the case of `Cc1ccc(S(=O)(=O)N2CSC[C@@H]2C(=O)NC(C=O)Cc2ccccc2)cc1` (stereo not given in full), the GI50 was determined as 5.17 µM with PC-3; 4.37 µM with HeLa; 6 µM in the assay on DU-145; 2.17 µM in the assay with Daudi; 3.21 µM in the assay with Jurkat [3]. Further, the Ki in [1] amounted to 0.07 µM; at Cathepsin B, 0.119 µM. Further, the Selectivity ratio in assay [2] worked out at 1.7. In the assay with Jurkat [4], this compound gave an Activity of 82.4%.
Turning to `O=CC(Cc1ccccc1)NC(=O)[C@H]1CSCN1S(=O)(=O)c1ccc(Br)cc1` (mixture of isomers), the Ki was 0.074 µM in [1] and 0.09 µM at Cathepsin B. Moreover, in assay [2], the Selectivity ratio was determined as 1.21.
